For data set [1], the system named is Homo sapiens. The experiment in a line: Drug level in human plasma treated with [14C]lixivaptan at 100 mg, po administered as single dose measured after 8 hrs by liquid scintillation counting. Type of data set: ADME, organism-based. Also noted: dosed compound name [14C]lixivaptan. The settings on record: in vivo. The essentials:
(§1)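 Healthy male volunteers fasted ≥10 h, given single oral 100 mg (200 µCi) [14C]drug as two 50-mg capsules with 250 ml water. Plasma (from ~50 ml blood) at 0.5, 2, 4, 8, 12, 24, 36 h, profiled per subject. Acetonitrile extraction, C18 radio-HPLC with 0.2% formic acid acetonitrile/water gradient, on-line radioactivity detection as % plasma radioactivity; ng-equiv/ml from % × total radioactivity.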

Data set [2] deals with Homo sapiens. The data set is described as follows: Drug level in human plasma treated with [14C]lixivaptan at 100 mg, po administered as single dose measured after 24 hrs by liquid scintillation counting. Type of data set: ADME, organism-based. The arrangement: dosed compound name [14C]lixivaptan. The settings on record: in vivo. The essentials:
as §1

Data set [3] concerns Homo sapiens. The data set is described as follows: Drug level in human plasma treated with [14C]lixivaptan at 100 mg, po administered as single dose measured after 2 hrs by liquid scintillation counting. In kind it is ADME, organism-based. Also noted: dosed compound name [14C]lixivaptan. The settings on record: in vivo. In short, it runs like this: as §1
The subject of data set [4] is Homo sapiens. The experiment in a line: AUC (0 to 24 hrs) in human treated with [14C]lixivaptan at 100 mg, po administered as single dose. Type of data set: ADME, organism-based, Plasma. Also noted: time < 24 hr, dose 100 mg, route oral, dosed compound name [14C]lixivaptan. As to conditions: in vivo. The essentials:
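Healthy young men fasted 10 h and took one oral dose of [14C]lixivaptan, 100 mg (200 µCi) as two capsules with water, eating 4 h later. Plasma from each subject at 0.5, 2, 4, 8, 12, 24 and 36 h was acetonitrile-extracted and profiled by C18 radio-HPLC (formic acid/acetonitrile gradient) with flow detection. Component concentrations were % of radioactivity × total plasma radioactivity, giving AUC0-24 in ng-equiv.h/ml.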

Data set [5] deals with Homo sapiens. The data set is described as follows: Drug level in human plasma treated with [14C]lixivaptan at 100 mg, po administered as single dose measured after 4 hrs by liquid scintillation counting. In kind it is ADME, organism-based. The arrangement: dosed compound name [14C]lixivaptan. As to conditions: in vivo. In short, it runs like this: as §1
The nature of data set [6]: Retention time of the compound by HPLC analysis. Type of data set: physicochemical. The arrangement: dosed compound name [14C]lixivaptan.
Data set [7] concerns Homo sapiens. The data set is described as follows: Drug level in human plasma treated with [14C]lixivaptan at 100 mg, po administered as single dose measured after 0.5 hrs by liquid scintillation counting. In kind it is ADME, organism-based. The arrangement: dosed compound name [14C]lixivaptan. The settings on record: in vivo. The essentials: as §1
Data set [8] deals with Homo sapiens. The data set is described as follows: Drug level in human plasma treated with [14C]lixivaptan at 100 mg, po administered as single dose measured after 12 hrs by liquid scintillation counting. Type of data set: ADME, organism-based. The arrangement: dosed compound name [14C]lixivaptan. The settings on record: in vivo. The essentials: as §1
Data set [9] has as its system Canis familiaris. The experiment in a line: Toxicity in beagle dog treated with [14C]lixivaptan at 10 mg/kg, po administered as single dose via gavage. Type of data set: organism-based, Canis lupus familiaris. The arrangement: dose 10 mg/kg, dosed compound name [14C]lixivaptan, route oral. As to conditions: in vivo.
Data set [10] concerns Rattus norvegicus. The data set is described as follows: Drug level in female Sprague-Dawley rat plasma treated with [14C]lixivaptan at 10 mg/kg, po administered as single dose via gavage measured after 1 hr by liquid scintillation counting. The arrangement: dose 10 mg/kg, dosed compound name [14C]lixivaptan, route oral. As to conditions: in vivo. In kind it is ADME, organism-based. The essentials: (§2)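 Sprague-Dawley rats (9/gender) were fasted 18 h and gavaged once with [14C]lixivaptan at 10 mg/kg (10 ml/kg), about 29.8 µCi/mg, suspended in deionized water with pluronic F68. Plasma came by cardiac puncture under isoflurane at 1, 8 and 24 h (3/gender/time) and was extracted twice with 2 volumes of acetonitrile. C18 radio-HPLC with a flow scintillation detector gave percent of plasma radioactivity per peak.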

For data set [11], the system named is Canis familiaris. The experiment in a line: Drug level in beagle dog plasma treated with [14C]lixivaptan at 10 mg/kg, po administered as single dose measured after 24 hrs by liquid scintillation counting. In kind it is ADME, organism-based, Canis lupus familiaris. The arrangement: dose 10 mg/kg, dosed compound name [14C]lixivaptan, route oral. The settings on record: in vivo. In short, it runs like this: (§3)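 Four male beagles fasted 18 h were gavaged once with [14C]lixivaptan at 10 mg/kg (2 ml/kg). The 5.0 mg/ml suspension was in deionized water with pluronic F68 (1.04 µCi/mg). Jugular K2EDTA plasma was taken at 2, 8 and 24 h and extracted twice with 2 volumes of acetonitrile. Profiling used C18 radio-HPLC (ammonium formate/acetonitrile gradient) with on-line flow scintillation detection. Each peak is reported as percent of plasma radioactivity.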

Data set [12] concerns Rattus norvegicus. The experiment in a line: Drug level in male Sprague-Dawley rat plasma treated with [14C]lixivaptan at 10 mg/kg, po administered as single dose via gavage measured after 1 hr by liquid scintillation counting. Type of data set: ADME, organism-based. The arrangement: dose 10 mg/kg, dosed compound name [14C]lixivaptan, route oral. As to conditions: in vivo. In short, it runs like this:
(§4)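 Single oral gavage of [14C]drug (10 mg/kg, 10 ml/kg) as suspension in deionized water with pluronic F68, ~29.8 µCi/mg; SD rats fasted 18 h, fed 4 h post-dose. Blood by cardiac puncture under isoflurane, 3 rats/time/gender, into K2EDTA at 1, 8, 24 h; plasma extracted twice with 2 vol acetonitrile, radio-HPLC on C18 with flow radioactivity detection, expressed as % plasma radioactivity.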

Data set [13] relates to Rattus norvegicus. The data set is described as follows: Toxicity in male Sprague-Dawley rat treated with [14C]lixivaptan at 10 mg/kg, po administered as single dose via gavage. Type of data set: organism-based. The arrangement: dose 10 mg/kg, dosed compound name [14C]lixivaptan, route oral. As to conditions: in vivo.
Data set [14] concerns Canis familiaris. The data set is described as follows: Drug level in beagle dog plasma treated with [14C]lixivaptan at 10 mg/kg, po administered as single dose measured after 2 hrs by liquid scintillation counting. The settings on record: in vivo. The arrangement: dose 10 mg/kg, dosed compound name [14C]lixivaptan, route oral. Type of data set: ADME, organism-based, Canis lupus familiaris. In short, it runs like this:
as §3

Data set [15] concerns Rattus norvegicus. The experiment in a line: Drug level in female Sprague-Dawley rat plasma treated with [14C]lixivaptan at 10 mg/kg, po administered as single dose via gavage measured after 24 hrs by liquid scintillation counting. The settings on record: in vivo. Type of data set: ADME, organism-based. Also noted: dose 10 mg/kg, dosed compound name [14C]lixivaptan, route oral. In short, it runs like this:
as §2

The test system of data set [16] is Rattus norvegicus. The experiment in a line: Toxicity in female Sprague-Dawley rat treated with [14C]lixivaptan at 10 mg/kg, po administered as single dose via gavage. In kind it is organism-based. Also noted: dose 10 mg/kg, dosed compound name [14C]lixivaptan, route oral. The settings on record: in vivo.
The subject of data set [17] is Rattus norvegicus. The data set is described as follows: Drug level in female Sprague-Dawley rat plasma treated with [14C]lixivaptan at 10 mg/kg, po administered as single dose via gavage measured after 8 hrs by liquid scintillation counting. Type of data set: ADME, organism-based. Also noted: dose 10 mg/kg, dosed compound name [14C]lixivaptan, route oral. The settings on record: in vivo. The essentials: as §4

Data set [18] relates to Canis familiaris. The experiment in a line: Drug level in beagle dog plasma treated with [14C]lixivaptan at 10 mg/kg, po administered as single dose measured after 8 hrs by liquid scintillation counting. In kind it is ADME, organism-based, Canis lupus familiaris. Also noted: dose 10 mg/kg, dosed compound name [14C]lixivaptan, route oral. The settings on record: in vivo. In short, it runs like this:
as §3

The subject of data set [19] is Homo sapiens. The data set is described as follows: Drug level in human plasma treated with [14C]lixivaptan at 100 mg, po administered as single dose measured after 36 hrs by liquid scintillation counting. As to conditions: in vivo. In kind it is ADME, organism-based. The arrangement: dosed compound name [14C]lixivaptan. In short, it runs like this: as §1
Data set [20] concerns Homo sapiens. The experiment in a line: Cmax in human treated with [14C]lixivaptan at 100 mg, po qd for 7 days. As to conditions: in vivo, 168 h. The arrangement: dose 100 mg, route oral, dosed compound name [14C]lixivaptan. Type of data set: ADME, organism-based.
The test system of data set [21] is Homo sapiens. The data set is described as follows: AUC at steady state in human treated with [14C]lixivaptan at 100 mg, po qd for 7 days by LC/MS/MS analysis. The arrangement: dosed compound name Lixivaptan. The settings on record: in vivo, 168 h. Type of data set: ADME, organism-based, Plasma. In short, it runs like this:
(§5)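 Phase 1 human study with lixivaptan 100 mg orally once daily and blood taken on the final day. Parent and two abundant metabolites were quantified in plasma with a validated LC-MS/MS assay.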

Data set [22] relates to Homo sapiens. The experiment in a line: AUC in human treated with [14C]lixivaptan at 100 mg, po qd for 7 days. Type of data set: ADME, organism-based, Plasma. The arrangement: dosed compound name [14C]lixivaptan. As to conditions: in vivo, 168 h.
The test system of data set [23] is Homo sapiens. The data set is described as follows: Drug concentration at steady state in human treated with [14C]lixivaptan at 100 mg, po qd for 7 days by LC/MS/MS analysis. Type of data set: ADME, organism-based. The arrangement: dosed compound name Lixivaptan. As to conditions: in vivo, 168 h. The essentials: as §5

The structures appear in SMILES notation.

Regarding `Cc1ccc(F)cc1C(=O)Nc1ccc(C(=O)N2C=C3CCC(=O)N3Cc3ccccc32)c(Cl)c1`, the Compound recovery in data set [1] is listed as 2.4%; in data set [2], 2.1%; in [3], 1.5%; in data set [5], 2.5%; in [7] it was 0.6%; in data set [8], 2.1%. Besides, in [4], the AUC is listed as 268 ng.Eq.hr/ml. For the same molecule, the Retention_time in [6] is reported as 20.2 min.

On to `Cc1ccc(F)cc1C(=O)Nc1ccc(C(=O)N2CC3C=CC(=O)N3Cc3ccccc32)c(Cl)c1` (configuration not stated), for which the Activity result in data set [9], in [13] and in data set [16] was “Non-toxic” each time. Moreover, the Compound recovery in [10] was 36.2%; in [11], 3.9%; in data set [12] it was 5.4%; in data set [14] it was 19.4%; in data set [15], 2.6%; in data set [17], 25.2%. Also, the Compound recovery in [18] was 11.1%.

Regarding `Cc1ccc(F)cc1C(=O)Nc1ccc(C(=O)N2Cc3cccn3C(O)c3ccccc32)c(Cl)c1` (configuration not stated), the Compound recovery in [1] amounted to 2.1%; in data set [2], 4.2%; in [3], 2.2%; in [19], 3.8%; in data set [5], 2.4%; in data set [7], 2.7%. The molecule also returned a Compound recovery in data set [8] of 1.6%. The Retention_time in [6] was 25.2 min.

As for `Cc1ccc(F)cc1C(=O)Nc1ccc(C(=O)Nc2ccccc2Cn2cccc2C(=O)O)c(Cl)c1`, the peak concentration (Cmax) – broadly, the peak of the concentration-time curve – in [20] was determined as 290 ng/mL. For the same molecule, the Activity entry in [9], in data set [13] and in data set [16] was “Non-toxic” each time. This molecule displayed an AUCss in data set [21] of 3040 ng·h/mL. Moreover, the Compound recovery in data set [1] came out at 12.2%; in [2], 11%; in data set [3], 16.5%; in [19] it was 7.6%; in [5], 16.8%; in data set [7], 4.1%. Also, the Compound recovery in data set [8] stood at 11.2%. The values for the AUC in data set [22] and in data set [4] were 2680 ng·h/mL and 2680 ng.Eq.hr/ml, respectively. In data set [23], this molecule registered a Css of 454 ng/mL. The Retention_time in [6] worked out at 23.3 min.

Values taken from ChEMBL document CHEMBL3525987, “Assessment of exposure of metabolites in preclinical species and humans at steady state from the single-dose radiolabeled absorption, distribution, metabolism, and excretion studies: a case study” (Drug Metab Dispos, 2012).
